Key:
Homo sapiens = organism: Homo sapiens; assay: In vitro inhibition of U-46,619-induced aggregation of unwashed human platelets.; assay type: functional; conditions: for Kb: Homo sapiens, read-out: pA2 (converted)
Summary of the method: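 Citrated (3.2%) human venous blood spun at 200g for 10 min. Platelet-rich plasma aggregated with U46619 with or without several antagonist concentrations.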

Prostacyclin synthase = biological target: T1, Prostacyclin synthase (Homo sapiens, UniProt Q16647); assay: In vitro inhibition of Prostaglandin I2 synthase in cultured human endothelial cells
T1 sequence (Q16647 whole entry): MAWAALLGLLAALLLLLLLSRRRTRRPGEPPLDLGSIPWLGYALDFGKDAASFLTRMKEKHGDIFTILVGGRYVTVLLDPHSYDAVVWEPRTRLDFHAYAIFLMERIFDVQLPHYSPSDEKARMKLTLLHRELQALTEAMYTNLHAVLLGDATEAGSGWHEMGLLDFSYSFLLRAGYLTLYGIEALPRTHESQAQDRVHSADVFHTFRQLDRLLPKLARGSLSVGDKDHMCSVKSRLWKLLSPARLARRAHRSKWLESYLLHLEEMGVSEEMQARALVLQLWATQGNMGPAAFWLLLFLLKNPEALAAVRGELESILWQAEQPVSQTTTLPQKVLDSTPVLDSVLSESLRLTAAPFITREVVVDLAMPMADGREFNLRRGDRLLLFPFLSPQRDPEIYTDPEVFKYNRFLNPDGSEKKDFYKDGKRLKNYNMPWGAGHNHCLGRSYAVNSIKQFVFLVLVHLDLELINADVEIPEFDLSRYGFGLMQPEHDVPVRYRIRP

Thromboxane-A synthase = biological target: T2, Thromboxane-A synthase (Homo sapiens, UniProt P24557); assay: In vitro Inhibition of thromboxane synthase from human blood platelet microsomes
T2 sequence (P24557 whole entry): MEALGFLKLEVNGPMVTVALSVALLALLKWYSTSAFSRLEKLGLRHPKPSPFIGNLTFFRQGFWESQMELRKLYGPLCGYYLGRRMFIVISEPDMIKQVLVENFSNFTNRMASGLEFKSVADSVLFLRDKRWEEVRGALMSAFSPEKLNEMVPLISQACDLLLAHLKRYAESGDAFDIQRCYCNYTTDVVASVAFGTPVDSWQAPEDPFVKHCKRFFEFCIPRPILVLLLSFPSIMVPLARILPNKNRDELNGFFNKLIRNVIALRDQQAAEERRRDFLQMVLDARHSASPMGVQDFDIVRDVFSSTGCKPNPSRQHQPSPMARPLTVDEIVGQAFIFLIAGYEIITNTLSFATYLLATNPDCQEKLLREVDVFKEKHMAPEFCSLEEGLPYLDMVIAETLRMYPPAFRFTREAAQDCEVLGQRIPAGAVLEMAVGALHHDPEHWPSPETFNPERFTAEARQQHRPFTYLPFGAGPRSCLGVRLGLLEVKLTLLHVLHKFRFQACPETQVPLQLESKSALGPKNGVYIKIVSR
Summary of the method: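 Human blood platelet microsomes incubated with [1-14C]arachidonic acid with or without inhibitor. Conversion to labeled thromboxane B2 quantified radiochromatographically. n = 2.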

Row | IC50 (Prostacyclin synthase) | IC50 (Thromboxane-A synthase) | SMILES | Kb (Homo sapiens) | pA2 (Homo sapiens)
1 | > 100000 nM | 41 nM | COc1ccc(OC(C)(C)C2OCC(C/C=C\CCC(=O)O)C(c3cccnc3)O2)cc1 (stereo unspecified) | 302 nM | 
2 | 60000 nM | 90 nM | Cc1cccc(C#N)c1OC(C)(C)C1OCC(C/C=C\CCC(=O)O)C(c2cccnc2)O1 (stereo unspecified) | 25.1 nM | 
3 | 2000 nM | 45 nM | CC(C)(Oc1ccccc1S(C)(=O)=O)C1OCC(C/C=C\CCC(=O)O)C(c2cccnc2)O1 (stereo unspecified) | 589 nM | 
4 |  | > 10000 nM | Cc1ccc(OC(C)(C)C2OCC(C/C=C\CCC(=O)O)C(c3cccnc3)O2)c([N+](=O)[O-])c1 (stereo in doubt; 7y) |  | < 5
5 | 3000 nM | 45 nM | CC(C)(Oc1ccccc1C#N)C1OCC(C/C=C\CCC(=O)O)C(c2cccnc2)O1 (stereo unspecified) | 13.2 nM | 
6 | 40000 nM | 26 nM | CC(C)(Oc1cccc(F)c1)C1OCC(C/C=C\CCC(=O)O)C(c2cccnc2)O1 (stereo unspecified) | 126 nM | 
7 | 7000 nM | 29 nM | CC(C)(Oc1ccccc1Br)C1OCC(C/C=C\CCC(=O)O)C(c2cccnc2)O1 (stereo unspecified) | 63.1 nM | 
8 |  | 40 nM | CC(C)(Sc1ccccc1)C1OCC(C/C=C\CCC(=O)O)C(c2cccnc2)O1 (stereo unspecified) | 200 nM | 
9 | 32000 nM | 39 nM | CSc1ccc(OC(C)(C)C2OCC(C/C=C\CCC(=O)O)C(c3cccnc3)O2)cc1 (stereo unspecified) | 372 nM | 
10 | 75000 nM | 52 nM | CC(C)(Oc1ccccc1)C1OCC(C/C=C\CCC(=O)O)C(c2cccnc2)O1 (stereo unspecified) | 75.9 nM | 
11 | > 100000 nM | 36 nM | CSc1ccccc1OC(C)(C)C1OCC(C/C=C\CCC(=O)O)C(c2cccnc2)O1 (stereo unspecified) | 89.1 nM | 
12 | 73000 nM | 66 nM | COC(=O)c1ccccc1OC(C)(C)C1OCC(C/C=C\CCC(=O)O)C(c2cccnc2)O1 (stereo unspecified) | 64.6 nM | 
13 | 3400 nM | 51 nM | CC(C)(Oc1ccc(Br)cc1)C1OCC(C/C=C\CCC(=O)O)C(c2cccnc2)O1 (stereo in doubt; 7b) |  | 6.42
14 | 4000 nM | 46 nM | CC(C)(Oc1ccc(C#N)cc1)C1OCC(C/C=C\CCC(=O)O)C(c2cccnc2)O1 (stereo unspecified) | 129 nM | 
15 | 47000 nM | 50 nM | Cc1ccc(OC(C)(C)C2OCC(C/C=C\CCC(=O)O)C(c3cccnc3)O2)c(C#N)c1 (stereo in doubt; 7ac) |  | 8.1
16 | 4000 nM | 22 nM | CC(C)(Oc1ccc(Br)cc1)C1OCC(C/C=C\CCC(=O)O)C(c2cccnc2)O1 (stereo in doubt; 7q) |  | 6.48
17 | < 1000 nM | 45 nM | CC(C)(Oc1ccccc1F)C1OCC(C/C=C\CCC(=O)O)C(c2cccnc2)O1 (stereo unspecified) | 166 nM | 
18 | 37000 nM | 15 nM | CC(C)(Oc1ccc(F)cc1C#N)C1OCC(C/C=C\CCC(=O)O)C(c2cccnc2)O1 (stereo unspecified) | 0.708 nM | 
19 | 25000 nM | 360 nM | Cc1ccc(OC(C)(C)C2OCC(C/C=C\CCC(=O)O)C(c3cccnc3)O2)cc1 (stereo unspecified) | 631 nM | 
20 | < 1000 nM | > 10000 nM | CC(C)(Oc1ccc(Br)cc1)C1OCC(C/C=C\CCC(=O)O)C(c2cccnc2)O1 (stereo in doubt; 7p) |  | 5.61
21 | 51000 nM | 60 nM | COc1ccccc1OC(C)(C)C1OCC(C/C=C\CCC(=O)O)C(c2cccnc2)O1 (stereo unspecified) | 224 nM | 
22 | 13000 nM | 12 nM | CC(C)(Cc1ccccc1)C1OCC(C/C=C\CCC(=O)O)C(c2cccnc2)O1 (stereo unspecified) | 513 nM | 
23 | 9000 nM | 20 nM | CC(C)(Oc1ccc(F)cc1[N+](=O)[O-])C1OCC(C/C=C\CCC(=O)O)C(c2cccnc2)O1 (stereo unspecified) | 2.51 nM | 
24 | 14000 nM | 37 nM | CC(C)(Cc1ccccc1C#N)C1OCC(C/C=C\CCC(=O)O)C(c2cccnc2)O1 (stereo unspecified) | 27.5 nM | 
25 | > 100000 nM | 32 nM | CC(C)(Oc1ccccc1O)C1OCC(C/C=C\CCC(=O)O)C(c2cccnc2)O1 (stereo unspecified) | 95.5 nM | 
26 | > 100000 nM | 50 nM | Cc1ccc(C#N)c(OC(C)(C)C2OCC(C/C=C\CCC(=O)O)C(c3cccnc3)O2)c1 (stereo unspecified) | 15.8 nM | 
27 | 12000 nM | 25 nM | Cc1ccc(OC(C)(C)C2OCC(C/C=C\CCC(=O)O)C(c3cccnc3)O2)c(C#N)c1 (stereo in doubt; 7af) | 3.98 nM | 
28 | 33000 nM | 27 nM | Cc1ccc(OC(C)(C)C2OCC(C/C=C\CCC(=O)O)C(c3cccnc3)O2)c([N+](=O)[O-])c1 (stereo in doubt; 7w) |  | 8.34

Second part, the compound before the results:

Row | SMILES | IC50 (Prostacyclin synthase) | IC50 (Thromboxane-A synthase) | Kb (Homo sapiens) | pA2 (Homo sapiens)
29 | COc1ccc(OC(C)(C)C2OCC(C/C=C\CCC(=O)O)C(c3cccnc3)O2)c([N+](=O)[O-])c1 (stereo unspecified) | 23000 nM | 37 nM | 6.17 nM | 
30 | O=C(O)CC/C=C\CC1COC(c2ccc3ccccc3c2)OC1c1cccnc1 (stereo unspecified) |  | 50 nM | 1780 nM | 
31 | O=C(O)CC/C=C\CC1COC(c2cccs2)OC1c1cccnc1 (stereo unspecified) |  | 71 nM | 1000 nM | 
32 | CC(C)(Cc1ccc(F)cc1)C1OCC(C/C=C\CCC(=O)O)C(c2cccnc2)O1 (stereo unspecified) | 2000 nM | 45 nM | 89.1 nM | 
33 | COc1ccc(SC(C)(C)C2OCC(C/C=C\CCC(=O)O)C(c3cccnc3)O2)c([N+](=O)[O-])c1 (stereo unspecified) |  | 40 nM | 158 nM | 
34 | CC(=O)c1ccc(OC(C)(C)C2OCC(C/C=C\CCC(=O)O)C(c3cccnc3)O2)c([N+](=O)[O-])c1 (stereo unspecified) | 4000 nM | < 10 nM | 1.51 nM | 
35 | CSc1ccc(OC(C)(C)C2OCC(C/C=C\CCC(=O)O)C(c3cccnc3)O2)c([N+](=O)[O-])c1 (stereo unspecified) | 5000 nM | 22 nM | 4.47 nM | 
36 | CC(C)(Oc1ccc(S(C)(=O)=O)cc1)C1OCC(C/C=C\CCC(=O)O)C(c2cccnc2)O1 (stereo unspecified) | 8000 nM | 34 nM | 91.2 nM | 
37 | O=C(O)CC/C=C\CC1COC(c2ccsc2)OC1c1cccnc1 (stereo unspecified) |  | 500 nM | 1580 nM | 
38 | Cc1ccc(SC(C)(C)C2OCC(C/C=C\CCC(=O)O)C(c3cccnc3)O2)c([N+](=O)[O-])c1 (stereo unspecified) |  | 30 nM | 158 nM | 
39 | CC(C)(C1OCC(C/C=C\CCC(=O)O)C(c2cccnc2)O1)S(=O)(=O)c1ccccc1 (stereo unspecified) |  | 40 nM | 3160 nM | 
40 | O=C(O)CC/C=C\CC1COC(c2ccc([N+](=O)[O-])cc2)OC1c1cccnc1 (stereo unspecified) | 13000 nM | 39 nM | 933 nM | 
41 | CC(C)(Sc1ccccc1C#N)C1OCC(C/C=C\CCC(=O)O)C(c2cccnc2)O1 (stereo unspecified) |  | 40 nM | 316 nM | 
42 | O=C(O)CC/C=C\CC1COC(c2ccc(C(F)(F)F)cc2)OC1c1cccnc1 (stereo unspecified) |  | 44 nM | 1780 nM | 
43 | O=C(O)CCCC/C=C(\c1ccccc1)c1cccnc1 [(E)-ISBOGREL] | > 100000 nM |  |  | 
44 | O=C(O)CC/C=C\CC1COC(c2ccc(Cl)c(Cl)c2)OC1c1cccnc1 (stereo unspecified) | 9000 nM | 42 nM | 776 nM | 
45 | O=C(O)CC/C=C\CC1COC(c2cccc3ccccc23)OC1c1cccnc1 (stereo unspecified) |  | 40 nM | 631 nM | 
46 | O=C(O)CC/C=C\CC1COC(c2cccnc2)OC1c1cccnc1 (stereo unspecified) |  | 220 nM | 759 nM | 
47 | CC(C)(Cc1ccc(F)cc1C#N)C1OCC(C/C=C\CCC(=O)O)C(c2cccnc2)O1 (stereo unspecified) | 7000 nM | < 10 nM | 2.19 nM | 
48 | O=C(O)CC/C=C\C[C@@H]1CO[C@H](c2ccccc2Cl)O[C@@H]1c1ccccc1O |  | > 100000 nM | 6.92 nM | 
49 | O=C(O)CC/C=C\CC1COC(c2ccc(Cl)cc2Cl)OC1c1cccnc1 (stereo unspecified) | 2500 nM | 42 nM | 891 nM | 
50 | O=C(O)CC/C=C\CC1COC(c2ccco2)OC1c1cccnc1 (stereo unspecified) |  | 164 nM | 1260 nM | 
51 | O=C(O)CC/C=C\CC1COC(c2ccccc2Cl)OC1c1cccnc1 (stereo unspecified) |  | 48 nM | 759 nM | 
52 | CC(C)(C)c1ccc(OC(C)(C)C2OCC(C/C=C\CCC(=O)O)C(c3cccnc3)O2)cc1 (stereo unspecified) |  | 280 nM | 1910 nM | 
53 | N#Cc1ccc(C2OCC(C/C=C\CCC(=O)O)C(c3cccnc3)O2)cc1 (stereo unspecified) | > 100000 nM | 24 nM | 1290 nM | 
